The list is not random: actives were taken first. Their share in the collection is about 4.9%.
STAT3 activator: STAT3 signaling activation; activation (% of control), % at 5.6 µM; 190,000 compounds, 0.91% hits; U3A cells, IL-6 STAT3-luciferase reporter, luminescence; 100% = signal with IL-6 EC80 alone;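 active = activation above the screen-wide mean of compound activation plus 3 SD, cut at about 130% in these data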;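 also: 0% = background luminescence of wells with medium and substrate only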
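Test system: human U3A cells carrying STAT3-luciferase construct; control set: IL-6-only wells as 100% reference; timing: compound pre-incubation 1 h before IL-6, then 6 h stimulation at 37 °C; also added: IL-6 stimulus at 33 ng/mL final; evaluation: % activation versus median of IL-6-stimulated wells; detection: reporter luminescence signal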
NF-kB expr up: NF-kB expression increase, human neuronal cells; AID 1239; 190,000 compounds, 1.6% hits; NF-kB reporter expression; active compounds read high; fold change at 12.5 µM; in the data active = fold change above about 3.3
STAT1 activator: increases IFN-gamma driven STAT1 reporter signal. NIH 3T3 STAT1-luciferase reporter, luminescence; 100% = IFN-gamma alone, no compound. 200,000 compounds, 2.6% hits. activation (% of control), % at 5.5 µM;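 active = activation above the screen-wide mean activation plus 3 SD, cut at about 130% in these data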;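 also: raw ratio to IFN-gamma control signal so 100% means no change and 0% no light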
APP 5'UTR act: APP 5'UTR luciferase reporter activation | AID 1276 | SH-SY5Y APP 5'UTR luciferase reporter, luminescence; zero percent = DMSO vehicle wells | activation, % at 2 µM | 190,000 compounds, 1% hits;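 active = activation above a set limit, based on mean plus 3 SD of controls, cut at about 140% in these data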
STAT1 inh-1: STAT1 signaling inhibition. NIH 3T3 STAT1-luciferase reporter, IFN-gamma, luminescence. inhibition, % at 5.5 µM. 200,000 compounds, 0.35% hits. AID 920;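 active = inhibition above a set limit, the mean inhibition across all tested compounds plus 3 SD, cut at about 34% in these data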;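 also: 0% = IFN-gamma with DMSO and 100% = IFN-gamma with 300 µM nifuroxazide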
STAT3 blocker: STAT3 signaling inhibition. U3A cells, IL-6 STAT3-luciferase reporter, luminescence; host cell line lacks STAT1. AID 862. 190,000 compounds, 0.89% hits. inhibition, % at 5.5 µM;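 active = inhibition above the mean inhibition across all screened compounds plus 3 SD, cut at about 44% in these data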;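 also: 0% = DMSO only wells and 100% = 100 µM nifuroxazide control wells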
STAT1 inh-2: confirmation of STAT1 signaling inhibitors | shares compounds with STAT1 inh-1 | NIH 3T3 STAT1-luciferase reporter, IFN-gamma, luminescence | inhibition, % at 5.5 µM | 200 compounds, 55% hits | AID 1263;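 active = triplicate mean inhibition exceeding the hit cutoff computed for the primary STAT1 screen, cut at about 35% in these data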;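 also: 0% = DMSO with IFN-gamma and 100% = 300 µM nifuroxazide with IFN-gamma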
NFkB inh: counter-screen for STAT1 inhibitors: NF-kappaB inhibition; shares compounds with STAT1 inh-1; inhibition, % at 5.7 µM; HEK293T NF-kB luciferase reporter, TNF-alpha induced, luminescence; 200 compounds, 30% hits;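 active = inhibition above the mean of solvent-only control wells plus 3 SD of those wells, cut at about 15% in these data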;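 also: 0% = DMSO with TNF-alpha and 100% = MG-132 control with TNF-alpha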
STAT3 inh STAT1c: counter-screen for STAT1 inhibitors: STAT3 inhibition. shares compounds with STAT1 inh-1. 200 compounds, 20% hits. U3A cells, IL-6 STAT3 luciferase reporter, luminescence; cells lacking STAT1. AID 1310. inhibition, % at 5.7 µM;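 active = inhibition above the mean of solvent-only control wells plus 3 SD, set per campaign, cut at about 25% in these data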;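 also: 0% = IL-6 plus DMSO and 100% = IL-6 plus nifuroxazide control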
STAT1 act conf: confirmation of STAT1 signaling activators. AID 1262. activation (% of control), % at 5.7 µM. NIH 3T3 STAT1-luciferase reporter, IFN-gamma potentiation, luminescence; 100% = IFN-gamma EC80 alone, no compound. 1,200 compounds, 97% hits. shares compounds with STAT1 activator;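 active = activation above a set limit carried over from the earlier primary STAT1 screen, cut at about 140% in these data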;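 also: simple ratio to median IFN-gamma plus DMSO wells so 0% means no light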
NFkB act STAT1ct: NF-kappaB activation in STAT1 activator counter-screen | activation (% of control), % at 5.7 µM | 1,200 compounds, 43% hits | HEK293T NF-kB luciferase reporter, TNF-alpha stimulated, luminescence; 100% = TNF-alpha with vehicle only | shares compounds with STAT1 activator;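 active = activation above the mean of solvent-only control wells plus 3 SD, set per campaign, cut at about 130% in these data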;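 also: TNF-alpha given at a submaximal dose yielding about 80% of full reporter signal; values are well signal over median control so 100% means no change and 0% no light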
STAT3 act 2: counter-screen for STAT1 activators: human STAT3 activation; 1,200 compounds, 46% hits; U3A cells STAT3-luciferase reporter, IL-6, luminescence; cells lack STAT1; 100 = IL-6 alone, no compound effect; activation (% of control), % at 5.7 µM; AID 1316; shares compounds with STAT1 activator;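 active = activation above the solvent-only control well mean plus 3 SD, set per plate batch, cut at about 110% in these data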;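 also: 0% = no luminescence and 100% = median IL-6 plus DMSO wells; higher means more STAT3 reporter activation so hits are non-selective activators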
An asterisk follows results filed as active; . = no result given.

SMILES	STAT3 activator	NF-kB expr up	STAT1 activator	APP 5'UTR act	STAT1 inh-1	STAT3 blocker	STAT1 inh-2	NFkB inh	STAT3 inh STAT1c	others
Cc1c(C(=O)c2ccccc2)c(=O)n(C)c(=O)n1C	98	1	105	-5	-6	13	.	.	.
CC(C)Cn1c(N)c(C(=O)COC(=O)c2cccnc2Cl)c(=O)n(C)c1=O	88	0.99	91	-7	9	19	.	.	.
Cc1ccc(-c2csc(NC(=O)CN3C(=O)CCC3=O)n2)cc1	86	1.2	102	4	-2	18	.	.	.
O=C(Nc1cccc(NC(=O)c2cccs2)c1)c1ccco1	96	1	100	-4	0	8	.	.	.
COc1cccc(OCCSc2nnc3sc4ccccc4n23)c1	88	1.7	103	3	-3	14	.	.	.
Cn1nc(-c2ccc(Cl)cc2)c2cc(C(=O)N3CCOCC3)sc21	122	0.58	102	8	-2	-17	.	.	.
COc1ccc(-n2cc(-c3ccccc3)c3c(N4CCOCC4)ncnc32)cc1	81	0.3	58	-10	44*	25	28	2	-60
CC(C)CNC(=O)COC(=O)c1c2c(nc3ccccc13)/C(=C/c1cccs1)CC2	92	0.98	65	5	38*	5	21	-14	10
CC(C)(C)C(=O)Nc1ccc(-c2nc3ccccc3c(=O)o2)cc1	81	0.27	61	12	41*	26	-13	11	2
COCCNC(=O)C1=NOC(Cn2cc(C#N)c(=O)n(C)c2=O)C1 (stereo not drawn)	102	1.1	99	11	0	2	.	.	.
COc1cc(S(=O)(=O)Nc2ccc3cn[nH]c3c2)ccc1Cl	121	0.88	89	40	11	-10	.	.	.
Fc1ccc(/C=N/Nc2ncnc3nc[nH]c23)cc1F	85	1.9	118	33	-20	18	.	.	.
CCCC(=O)Nc1cccc(-c2nc3ccccc3c(=O)o2)c1	82	3.9*	64	-2	37*	25	16	5	7
COc1ccc(OCCSc2ncccn2)cc1	102	4.1*	154*	160*	-51	0	.	.	.	STAT1 act conf=181*;NFkB act STAT1ct=127;STAT3 act 2=120*
O=C(N/N=C\c1cccc(Cl)c1)c1n[nH]c2c1CCCC2	95	1.6	170*	156*	-79	9	.	.	.	STAT1 act conf=212*;NFkB act STAT1ct=117;STAT3 act 2=101
COc1cccc(N/C=C/C(=O)c2ccc(Cl)cc2)c1	86	6.4*	180*	198*	-91	19	.	.	.	STAT1 act conf=239*;NFkB act STAT1ct=115;STAT3 act 2=96
Cc1cccc(Nc2nc3ccccc3s2)c1C	82	9.2*	174*	158*	-84	22	.	.	.	STAT1 act conf=218*;NFkB act STAT1ct=151*;STAT3 act 2=108
CCN(CC)C(=O)COc1ccc(/C(C)=N/NC(=O)c2ccccc2O)cc1	99	1.6	94	-1	6	4	.	.	.
O=c1cc(CSc2nc3ccccc3c(=O)[nH]2)c2ccc(O)cc2o1	100	0.5	35	22	69*	5	52*	14	1
COc1ccc(-c2cc(C(F)(F)F)nc(S(=O)(=O)CCCC(=O)Nc3cc(C)on3)n2)cc1OC	100	0.97	52	-1	51*	8	46*	5	-63
COC(=O)c1sccc1NC(=O)C1C2C=CC(C2)C1C(=O)O (stereo not drawn)	97	1.4	97	18	0	7	.	.	.
CCCCNC(=O)CSc1nc2ccc(N3CCOCC3)cc2c(=O)n1Cc1ccc(OC)cc1	109	1.7	158*	16	-64	2	.	.	.	STAT1 act conf=148*;NFkB act STAT1ct=119;STAT3 act 2=117*
CN(c1ccccc1)c1ccc(/C=N/N2CCOCC2)cc1	99	6.8*	172*	97	-81	4	.	.	.	STAT1 act conf=197*;NFkB act STAT1ct=129;STAT3 act 2=108
CCN(CC)C(=O)c1cn(-c2ccccc2)nc1-c1ccc2c(c1)OCCO2	101	1	90	-6	9	0	.	.	.
Cc1sc(-c2ccccn2)nc1OC(=O)c1ccc(F)cc1F	93	1.2	30	-21	74*	14	50*	24*	-11
SMILES	STAT3 activator	NF-kB expr up	STAT1 activator	APP 5'UTR act	STAT1 inh-1	STAT3 blocker	STAT1 inh-2	NFkB inh	STAT3 inh STAT1c	others
Nc1c(C(=O)NCCc2ccc(Cl)cc2)sc2ccc(S(=O)(=O)N3CCCCC3)cc12	87	0.63	92	-8	9	20	.	.	.
c1ccc(CSc2nnc(-c3cccs3)o2)cc1	93	4.6*	158*	106	-64	10	.	.	.	STAT1 act conf=179*;NFkB act STAT1ct=132;STAT3 act 2=116*
CCCC(=O)NCc1nc2ccccc2n1C	95	1.5	99	-20	1	8	.	.	.
N#CC1=C(Nc2ccc(Br)cc2)CCC1	93	1.1	93	11	8	13	.	.	.
c1ccc2c(c1)Cn1c-2nc2ccccc21	68	4.7*	158*	76	-64	40	.	.	.	STAT1 act conf=189*;NFkB act STAT1ct=129;STAT3 act 2=95
O=C(Cn1cnc2ccccc2c1=O)Nc1ccc(N2CCOCC2)cc1	107	0.98	101	0	-3	-1	.	.	.
CC(=O)Nc1sc2c(c1C(N)=O)CCCC2	105	1.2	105	-7	-6	-5	.	.	.
C=CCn1c(COc2ccccc2F)nnc1SCC(=O)c1c[nH]c2ccccc12	111	0.61	91	8	10	-7	.	.	.
CCN(CC(=O)NCc1ccc(Cl)cc1)C(=O)/C=C/c1cccs1	109	0.89	36	1	68*	-10	8	2	3
Cc1nc(NC(=O)/C=C/c2ccccc2)sc1C(=O)N1CCCCC1	99	1.1	101	25	-1	7	.	.	.
CCOC(=O)c1cnc2c(-c3ccccc3)c(C)nn2c1N	91	1.4	113	-6	-15	11	.	.	.

Assay outcomes: PubChem, several laboratories
